Test results taken from ChEMBL document CHEMBL1125911, “Synthesis and biological activity of new HMG-CoA reductase inhibitors. 3. Lactones of 6-phenoxy-3,5-dihydroxyhexanoic acids” (J Med Chem, 1991).

Assays:
Rattus norvegicus [1] = assay: In vivo inhibition of hepatic cholesterol de novo synthesis in rat after oral administration of 5 mg/kg dose; format: functional
Oryctolagus cuniculus [2] = assay: Tested in vivo for hypocholesterolemic activity by measuring its ability to decrease serum total cholesterol, after oral administration of 10 mg/kg body wt. per day in normolipidemic NZW rabbits; format: functional
Method in brief: (§1)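 NZW rabbits (n = 5 or 6) dosed orally daily for 10 days. Serum total cholesterol reported as % change versus control. For 20 mg/kg, that dose was given on days 11-20 after 10 mg/kg, with the value read on day 20. Error given as SEM.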

Canis familiaris [3] = assay: Tested in vivo for hypocholesterolemic activity by measuring its ability to decrease serum LDL-cholesterol, after oral administration of 10 mg/kg per day for 19 days in male Beagle dogs.
Oryctolagus cuniculus [4] = assay: Tested in vivo for hypocholesterolemic activity by measuring its ability to decrease serum total cholesterol, after oral administration of 20 mg/kg body wt. per day in normolipidemic NZW rabbits; format: functional; method in brief: as §1
[5] = biological target: T1, 3-hydroxy-3-methylglutaryl-coenzyme A reductase (Rattus norvegicus, UniProt P51639); assay: In vitro inhibition of HMG-CoA reductase in solubilized rat liver.
T1 sequence (P51639 whole entry): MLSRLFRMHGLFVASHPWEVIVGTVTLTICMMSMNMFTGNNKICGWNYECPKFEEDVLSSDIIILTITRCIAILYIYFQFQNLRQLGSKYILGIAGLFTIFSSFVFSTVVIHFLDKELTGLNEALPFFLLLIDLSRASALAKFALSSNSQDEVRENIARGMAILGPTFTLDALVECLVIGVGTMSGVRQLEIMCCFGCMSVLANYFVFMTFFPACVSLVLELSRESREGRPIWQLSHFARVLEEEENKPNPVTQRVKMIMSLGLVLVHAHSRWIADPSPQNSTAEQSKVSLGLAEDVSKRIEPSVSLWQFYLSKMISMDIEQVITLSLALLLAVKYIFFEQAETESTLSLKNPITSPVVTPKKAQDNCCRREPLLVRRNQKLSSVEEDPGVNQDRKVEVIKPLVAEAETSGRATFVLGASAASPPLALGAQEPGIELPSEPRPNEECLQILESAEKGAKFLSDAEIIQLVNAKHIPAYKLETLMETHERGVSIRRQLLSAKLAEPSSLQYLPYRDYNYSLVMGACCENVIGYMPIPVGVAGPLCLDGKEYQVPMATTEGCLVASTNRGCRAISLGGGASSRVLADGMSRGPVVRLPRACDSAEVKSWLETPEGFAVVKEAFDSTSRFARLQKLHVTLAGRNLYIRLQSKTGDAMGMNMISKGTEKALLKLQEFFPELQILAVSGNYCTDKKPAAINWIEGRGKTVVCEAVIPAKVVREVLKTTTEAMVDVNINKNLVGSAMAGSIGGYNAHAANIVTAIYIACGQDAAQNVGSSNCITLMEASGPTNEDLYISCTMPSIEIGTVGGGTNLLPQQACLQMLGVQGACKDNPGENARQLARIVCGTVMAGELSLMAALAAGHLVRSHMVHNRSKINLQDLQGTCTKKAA

Oryctolagus cuniculus [6] = assay: Tested in vivo for hypocholesterolemic activity by measuring its ability to decrease serum total cholesterol, after oral administration of 75 mg/kg body wt. per day in normolipidemic NZW rabbits; format: functional; method in brief: as §1
[7] = biological target: T2, 3-hydroxy-3-methylglutaryl-coenzyme A reductase (Homo sapiens) (UniProt P04035); assay: (§2) Inhibition of HMG-CoA reductase compared to mevinolin.; format: functional
T2 sequence (whole entry): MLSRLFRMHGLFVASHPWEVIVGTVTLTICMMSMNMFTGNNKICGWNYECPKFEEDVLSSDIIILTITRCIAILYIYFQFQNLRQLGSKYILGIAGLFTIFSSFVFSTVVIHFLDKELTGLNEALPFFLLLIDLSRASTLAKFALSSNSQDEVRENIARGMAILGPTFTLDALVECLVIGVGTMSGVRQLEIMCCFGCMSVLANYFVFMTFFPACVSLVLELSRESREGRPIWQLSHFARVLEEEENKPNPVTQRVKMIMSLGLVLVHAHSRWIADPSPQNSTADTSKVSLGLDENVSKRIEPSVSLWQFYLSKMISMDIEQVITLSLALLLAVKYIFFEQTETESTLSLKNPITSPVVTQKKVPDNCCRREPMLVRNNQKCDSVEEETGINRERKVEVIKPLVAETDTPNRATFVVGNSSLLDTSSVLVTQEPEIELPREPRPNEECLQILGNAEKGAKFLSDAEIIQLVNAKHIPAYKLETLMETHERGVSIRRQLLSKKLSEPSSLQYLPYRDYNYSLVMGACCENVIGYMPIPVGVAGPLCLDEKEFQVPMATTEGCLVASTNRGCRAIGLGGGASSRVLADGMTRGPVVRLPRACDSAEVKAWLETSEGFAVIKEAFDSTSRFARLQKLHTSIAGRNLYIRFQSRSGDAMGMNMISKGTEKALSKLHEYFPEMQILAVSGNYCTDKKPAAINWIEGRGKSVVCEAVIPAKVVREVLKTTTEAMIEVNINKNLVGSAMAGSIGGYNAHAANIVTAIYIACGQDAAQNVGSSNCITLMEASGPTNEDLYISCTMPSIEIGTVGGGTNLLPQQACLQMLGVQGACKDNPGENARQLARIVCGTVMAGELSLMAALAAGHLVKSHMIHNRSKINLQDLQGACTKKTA
Method in brief: (§3)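 Solubilized, partially purified rat liver HMG-CoA reductase. IC50 from four or five inhibitor concentrations. Relative potency compared IC50 with mevinolin (set to 100), corrected for molecular weight.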

Rattus norvegicus [8] = organism: Rattus norvegicus; assay: In vitro inhibition of microsomal lipid peroxidation at 10e-5 M concentration; format: functional
Method in brief: (§4)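 Rat liver microsomes in 50 mM Tris-HCl pH 7.4 with 100 mM KCl and 6.0 mM MgCl2, final protein 0.4 mg/mL. Peroxidation was started with ADP (2 mM)/FeCl3 (10 μM) plus an NADPH-regenerating system. Incubation 30 min at 37 °C with shaking. Thiobarbituric acid reactive substances were read at 535 nm.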

Rattus norvegicus [9] = assay: Compound was tested for effect on body weight after oral administration of 100 mg/kg in male rats.; format: functional
Method in brief: (§5)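 Male HOE:WISKf (SPF 71) rats, initial body weight over 180 g, n = 10 per group, dosed once daily in the morning by gavage in polyethylene glycol 400 for 7 days; controls received vehicle. Fasted after last dose, bled retroorbitally 24 h later under mild ether. Liver and body weight recorded. Pooled group serum was ultracentrifuged into VLDL (<1.006), LDL (1.006-1.04) and HDL (1.04-1.21). Values are % change versus control.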

Rattus norvegicus [10] = assay: Compound was tested for effect on serum HDL after oral administration of 100 mg/kg in male rats; format: functional; method in brief: as §5
Rattus norvegicus [11] = organism: Rattus norvegicus; assay: Compound was tested for inhibition of microsomal lipid peroxidation and the potency relative to terbufucine was determined; format: functional; method in brief: as §4
[12] = biological target: T3, 3-hydroxy-3-methylglutaryl-coenzyme A reductase (Rattus norvegicus) (UniProt P51639); assay: as §2; method in brief: as §3
T3 sequence (whole entry): T1 sequence (P51639 whole entry)

Rattus norvegicus [13] = assay: Compound was tested for effect on serum VLDL after oral administration of 100 mg/kg in male rats; format: functional; method in brief: as §5
[14] = biological target: T4, 3-hydroxy-3-methylglutaryl-coenzyme A reductase (Homo sapiens, UniProt P04035); assay: Inhibition of the incorporation of sodium [14C]acetate into cholesterol in HEP G2 cells.; format: functional, cell-based, HepG2
T4 sequence (P04035 whole entry): T2 sequence (whole entry)

Rattus norvegicus [15] = assay: Compound was tested for effect on serum LDL after oral administration of 100 mg/kg in male rats; format: functional; method in brief: as §5
Rattus norvegicus [16] = assay: Compound was tested for effect on liver weight after oral administration of 100 mg/kg in male rats.; format: functional; method in brief: as §5
Sus scrofa [17] = organism: Sus scrofa; assay: Compound was tested for inhibition of Cu2+ catalyzed LDL oxidation and the potency relative to terbufucine was determined; format: functional
Method in brief: (§6)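 Porcine plasma LDL isolated by sequential ultracentrifugation (density 1.019-1.063 g/mL), dialysed against PBS pH 7.4, then diluted to 0.1 mg/mL protein. Preincubated 1 h at 37 °C under N2 with compound in ethanol. Oxidised with 5 μM Cu2+ for 2 h at 37 °C in air. Fluorescence read at ex 365/em 430 nm.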

Sus scrofa [18] = organism: Sus scrofa; assay: In vitro inhibition of Cu2+ catalyzed LDL oxidation at 10e-5 M conc.; format: functional; method in brief: as §6
Rattus norvegicus [19] = organism: Rattus norvegicus; assay: In vitro inhibition of microsomal lipid peroxidation; format: functional; method in brief: as §4
Canis familiaris [20] = assay: Tested in vivo for hypocholesterolemic activity by measuring its ability to decrease serum LDL-cholesterol, after oral administration of 30 mg/kg per day for 14 days in male Beagle dogs.; format: functional, Canis lupus familiaris
Method in brief: (§7)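 Male beagle dogs (n = 4) given neat compound in gelatine capsules daily at 3:00 p.m.; controls received empty capsules. After an overnight fast, venous blood was drawn at 8:00 a.m. Serum lipoproteins were separated by ultracentrifugation (densities 1.006/1.063/1.21). LDL-cholesterol reported as % change versus control.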

Canis familiaris [21] = assay: Tested in vivo for hypocholesterolemic activity by measuring its ability to decrease serum LDL-cholesterol, after oral administration of 5 mg/kg per day for 14 days in male Beagle dogs.; format: functional, Canis lupus familiaris; method in brief: as §7
Rattus norvegicus [22] = organism: Rattus norvegicus; assay: Potency relative to mevinolin was determined with respect to IC50. […]; format: functional
Canis familiaris [23] = assay: Tested in vivo for hypocholesterolemic activity by measuring its ability to decrease serum LDL-cholesterol, after oral administration of 30 mg/kg per day for 21 days in male Beagle dogs.; format: functional, Canis lupus familiaris; method in brief: as §7
Oryctolagus cuniculus [24] = assay: Tested in vivo for hypocholesterolemic activity by measuring its ability to decrease serum total cholesterol, after oral administration of 75 mg/kg body wt. per day in normolipidemic NZW rabbits; Very potent; format: functional, organism-based; parameters: dose 75 mg/kg, route oral
Canis familiaris [25] = assay: Tested in vivo for hypocholesterolemic activity by measuring its ability to decrease serum LDL-cholesterol, after oral administration of 10 mg/kg per day for 14 days in male Beagle dogs.; format: functional, Canis lupus familiaris; method in brief: as §7
Canis familiaris [26] = assay: Tested in vivo for hypocholesterolemic activity by measuring its ability to decrease serum LDL-cholesterol, after oral administration of 25 mg/kg per day for 14 days in male Beagle dogs.; format: functional, Canis lupus familiaris; method in brief: as §7
Oryctolagus cuniculus [27] = assay: Tested in vivo for hypocholesterolemic activity by measuring its ability to decrease serum total cholesterol, after oral administration of 75 mg/kg body wt. per day in normolipidemic NZW rabbits; Not significantly active; format: functional, organism-based; parameters: dose 75 mg/kg, route oral
[28] = biological target: T1, 3-hydroxy-3-methylglutaryl-coenzyme A reductase; assay: In vitro inhibition of solubilized HMG-CoA reductase in rat liver.
Oryctolagus cuniculus [29] = assay: Tested in vivo for hypocholesterolemic activity by measuring its ability to decrease serum total cholesterol, after oral administration of 75 mg/kg body wt. per day in normolipidemic NZW rabbits; More potent than compound 73; format: functional, organism-based; parameters: dose 75 mg/kg, route oral

Compound: CC[C@H](C)C(=O)O[C@H]1C[C@@H](C)C=C2C=C[C@H](C)[C@H](CC[C@@H]3C[C@@H](O)CC(=O)O3)[C@H]21 [LOVASTATIN]
- Cholesterol (Rattus norvegicus [1]): 14%
- Change (Oryctolagus cuniculus [2]): -25%
- Change (Canis familiaris [3]): -20%
- Change (Oryctolagus cuniculus [4]): -27%

Compound: O=C([O-])C[C@H](O)CC(O)COc1c(Cl)cc(Cl)cc1C(c1ccc(F)cc1)c1ccc(F)cc1.[Na+] (stereo in doubt; 11b)
- IC50 [5]: 50 nM
- Change (Oryctolagus cuniculus [6]): -25%

Compound: CC(C)c1cc(SC(C)(C)Sc2cc(-c3ccc(F)cc3)c(OC[C@H](O)C[C@@H](O)CC(=O)[O-])c(C(C)C)c2)cc(-c2ccc(F)cc2)c1OC[C@H](O)C[C@@H](O)CC(=O)[O-].[Na+].[Na+]
- Relative potency [7]: < 5
- inhibition (Rattus norvegicus [8]): < 10%
- IC50 [5]: 10 nM
- Change (Rattus norvegicus [9]): 5%
- Change (Rattus norvegicus [10]): 9%
- Relative potency (Rattus norvegicus [11]): < 0.1
- Relative potency [12]: 37
- Change (Rattus norvegicus [13]): -23%
- IC50 [14]: > 1000 nM
- Change (Rattus norvegicus [15]): -52%
- Change (Rattus norvegicus [16]): -1%

Compound: CC(C)c1cc(Sc2ccc(F)cc2)cc(-c2ccc(F)cc2)c1OCC1C[C@@H](O)CC(=O)O1 (stereo partly drawn)
- Relative potency (Sus scrofa [17]): <0.1
- inhibition at 10 µM (Sus scrofa [18]): 23%
- IC50 (Rattus norvegicus [19]): > 10000 nM
- Change (Canis familiaris [20]): -21%
- Change (Canis familiaris [21]): -9%

Compound: CC(C)c1cc(-c2ccc(F)cc2)cc(-c2ccc(F)cc2)c1OCC1C[C@@H](O)CC(=O)O1 (stereo partly drawn)
- Cholesterol (Rattus norvegicus [1]): 84.5%
- Change (Oryctolagus cuniculus [2]): -28%
- Relative potency (Rattus norvegicus [22]): 18
- Change (Canis familiaris [23]): 3%
- Change (Oryctolagus cuniculus [4]): -34%

Compound: CC(C)c1cc(-c2ccc(F)cc2)c(OCC(O)C[C@@H](O)CC(=O)[O-])c(C(C)C)c1.[Na+] (stereo partly drawn)
- Relative potency [7]: 150
- IC50 [5]: 2.7 nM
- Relative potency [12]: 300
- IC50 (Oryctolagus cuniculus [24]): Very potent
- Change (Canis familiaris [25]): -10%
- Change (Canis familiaris [26]): -21%
- Change (Oryctolagus cuniculus [2]): -32%
- IC50 [14]: 30 nM
- Change (Oryctolagus cuniculus [4]): -37%

Compound: CC(C)c1cc(C(C)(C)C)cc(-c2ccc(F)cc2)c1OCC(O)C[C@@H](O)CC(=O)[O-].[Na+] (stereo partly drawn)
- Relative potency [7]: < 10
- IC50 [5]: 400 nM
- IC50 (Oryctolagus cuniculus [27]): Not Active
- Relative potency [12]: 2
- IC50 [14]: > 500 nM

Compound: CC(C)c1nc(C(C)(C)C)cc(-c2ccc(F)cc2)c1/C=C/[C@@H](O)C[C@@H](O)CC(=O)[O-].[Na+]
- IC50 [28]: 1 nM
- IC50 (Oryctolagus cuniculus [29]): More potent than compound 73
